Key:
p-tau species [1] = test: ^3H-UCB-J saturation binding in AD P1 fraction pre-blocked with tau PET ligands; design: species or system Human; conditions: 10 μM pre-blocking of frontal cortex AD P1 fraction
How it was run: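 AD frontal cortex pooled P1 fraction was pre-blocked with 10 μM unlabeled tau PET ligand on ice for 1 h. It was then spun at 2800 rpm for 10–15 min at 4°C to remove free ligand and resuspended in binding buffer. Saturation binding used 0–40 nM ³H-UCB-J, 2 h at room temperature, with filtration and scintillation counting. Data are means ± SEM of three to four experiments in duplicate.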

SV2A [2] = biological target: T1, SV2A (Homo sapiens, UniProt Q7L0J3); assay type: binding; conditions: 1 mM levetiracetam; 5 nM ^3H-UCB-J; CN frontal cortex P2 (Figure S2)
p-tau species [3] = test: ^3H-UCB-J vs MK6240 competition binding in P1 fractions; design: species or system Human; conditions: 100 μM; CN and AD P1 fraction; 5 nM ^3H-UCB-J
How it was run: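 Pooled frontal cortex P1 fractions (0.05 mg protein) from one control and one AD pool. These were incubated 2 h at room temperature with 5 nM ³H-UCB-J plus increasing unlabeled competitor (10⁻¹⁴ to 10⁻⁴) in Tris-HCl pH 7.4 binding buffer. Samples were filtered and counted by scintillation. Binding was expressed as % of total; IC₅₀ came from non-linear competitive-binding regression.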

SV2A [4] = biological target: T1, SV2A; conditions: frontal cortex (middle frontal gyrus) autoradiography; ref 24 Metaxas et al.; cited from earlier work
SV2A [5] = biological target: T1, SV2A; conditions: AD middle frontal cortex; ref 34 Mikkelsen et al.; cited from earlier work
tau = tau (Homo sapiens, UniProt P10636); test: ^3H-MK6240 vs UCB-J competition binding in P1 fractions; conditions: up to 10 μM UCB-J; CN and AD P1 fractions; 0.5 nM ^3H-MK6240
Chain of tau (P10636 623-758 limits assumed): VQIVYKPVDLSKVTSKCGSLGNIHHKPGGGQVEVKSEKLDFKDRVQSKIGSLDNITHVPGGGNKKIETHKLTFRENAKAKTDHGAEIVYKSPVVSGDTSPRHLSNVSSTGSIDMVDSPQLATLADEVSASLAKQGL

T1 sequence (Q7L0J3 whole entry): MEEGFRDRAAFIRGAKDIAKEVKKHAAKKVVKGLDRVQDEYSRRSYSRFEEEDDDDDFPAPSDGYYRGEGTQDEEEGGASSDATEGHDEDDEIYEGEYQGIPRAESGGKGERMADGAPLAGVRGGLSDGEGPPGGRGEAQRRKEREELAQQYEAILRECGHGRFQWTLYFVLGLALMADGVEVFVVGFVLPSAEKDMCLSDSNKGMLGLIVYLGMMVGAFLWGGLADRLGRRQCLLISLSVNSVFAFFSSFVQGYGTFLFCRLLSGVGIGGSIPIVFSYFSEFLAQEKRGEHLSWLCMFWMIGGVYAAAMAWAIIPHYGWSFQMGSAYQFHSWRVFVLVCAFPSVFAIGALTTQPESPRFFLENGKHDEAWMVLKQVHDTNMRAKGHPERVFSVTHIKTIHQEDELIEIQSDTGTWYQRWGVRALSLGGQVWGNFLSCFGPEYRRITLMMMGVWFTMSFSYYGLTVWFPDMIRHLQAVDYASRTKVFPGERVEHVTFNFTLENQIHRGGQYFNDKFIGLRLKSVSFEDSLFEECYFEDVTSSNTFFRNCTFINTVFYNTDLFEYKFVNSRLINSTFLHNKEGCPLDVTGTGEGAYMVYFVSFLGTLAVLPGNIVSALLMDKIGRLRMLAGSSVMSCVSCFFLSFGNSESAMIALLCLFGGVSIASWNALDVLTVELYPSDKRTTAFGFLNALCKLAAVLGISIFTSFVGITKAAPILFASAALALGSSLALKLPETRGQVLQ

SMILES: Fc1ccc(-c2ccc3c(c2)[nH]c2ccncc23)cn1 [AV-1451]
- reduction in ^3H-UCB-J binding compared to unblocked AD P1 fractions (p-tau species [1]): ≈ 22%

SMILES: CC[C@@H](C(N)=O)N1CCCC1=O [Levetiracetam]
- displacement of ^3H-UCB-J binding compared with 1 μM UCB-J (SV2A [2]): same displacement

SMILES: Nc1c(F)ccc2cnc(-n3ccc4ccncc43)cc12 [MK6240]
- reduction in ^3H-UCB-J binding compared to unblocked AD P1 fractions (p-tau species [1]): ≈ 22%
- displacement of ^3H-UCB-J binding (p-tau species [3]): ≈ 38%

SMILES: Cc1cnccc1CN1C[C@@H](c2cc(F)c(F)c(F)c2)CC1=O [UCB-J]
- difference in UCB-J binding between AD and CN cases (SV2A [4]): no difference
- reduction in UCB-J binding in AD compared to CN (SV2A [5]): 19%
- displacement of ^3H-MK6240 binding (tau): no displacement
